ChEMBL document CHEMBL1152649, “Synthesis, cytotoxicity and human telomerase inhibition activities of a series of 1,2-heteroannelated anthraquinones and anthra[1,2-d]imidazole-6,11-dione homologues” (2009)

Assays:
[1] = Cytotoxicity against human H1299 cells at 1 uM after 48 hrs by MTT assay; format: functional; conditions: NCI-H1299, 48 h
Summary of the method: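 H1299 non-small cell lung cancer cells were grown in RPMI 1640 with 10% FBS, penicillin and streptomycin at 37 °C under 5% CO2. About 2 × 10³ cells per well were seeded and left 24 h. Compounds were dissolved fresh in DMSO, diluted into complete medium and applied for 48 h. MTT was then added for 4 h at 37 °C, followed by lysis buffer (20% SDS, 50% DMF) for 16 h, and absorbance was read at 550 nm.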

A549 = test: Antiproliferative activity against human A549 cells assessed as cell growth at 10 uM; format: functional; conditions: read-out: Activity
Summary of the method: (§1)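 NCI 60 cell line panel, single-dose screen (10^-5 M) run by the developmental therapeutics program protocol. Results are given as growth percent of treated cells relative to untreated control cells for each line.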

HOP-62 = test: Antiproliferative activity against human HOP62 cells assessed as cell growth at 10 uM; format: functional; conditions: read-out: Activity; summary of the method: as §1
[2] = Antiproliferative activity against human Hs 578T cells assessed as cell growth at 10 uM; format: functional; conditions: read-out: Activity; summary of the method: as §1
MDA-MB-468 = test: Antiproliferative activity against human MDA-MB-468 cells assessed as cell growth at 10 uM; format: functional; conditions: read-out: Activity; summary of the method: as §1
OVCAR-3 [3] = test: Antiproliferative activity against human OVCAR-3 cells assessed as cell growth at 10 uM; format: functional; conditions: read-out: Activity; summary of the method: as §1
OVCAR-4 = test: Antiproliferative activity against human OVCAR4 cells assessed as cell growth at 10 uM; format: functional; conditions: read-out: Activity; summary of the method: as §1
CCRF-CEM = test: Antiproliferative activity against human CCRF-CEM cells assessed as cell growth at 10 uM; format: functional; conditions: read-out: Activity; summary of the method: as §1
786-0 = test: Antiproliferative activity against human 786-0 cells assessed as cell growth at 10 uM; format: functional; conditions: read-out: Activity; summary of the method: as §1
A498 = test: Antiproliferative activity against human A498 cells assessed as cell growth at 10 uM; format: functional; conditions: read-out: Activity; summary of the method: as §1
RXF 393 = test: Antiproliferative activity against human RXF393 cells assessed as cell growth at 10 uM; format: functional; conditions: read-out: Activity; summary of the method: as §1
M14 = test: Antiproliferative activity against human M14 cells assessed as cell growth at 10 uM; format: functional; conditions: read-out: Activity; summary of the method: as §1
SK-MEL-28 [4] = test: Antiproliferative activity against human SK-MEL-28 cells assessed as cell growth at 10 uM; format: functional; conditions: read-out: Activity; summary of the method: as §1
PC-3 [5] = test: Antiproliferative activity against human PC3 cells assessed as cell growth at 10 uM; format: functional; conditions: read-out: Activity; summary of the method: as §1
SNB-19 = test: Antiproliferative activity against human SNB19 cells assessed as cell growth at 10 uM; format: functional; conditions: read-out: Activity; summary of the method: as §1
HCT-15 [6] = test: Antiproliferative activity against human HCT15 cells assessed as cell growth at 10 uM; format: functional; conditions: read-out: Activity; summary of the method: as §1
KM12 [7] = test: Antiproliferative activity against human KM12 cells assessed as cell growth at 10 uM; format: functional; conditions: read-out: Activity; summary of the method: as §1
[8] = target: Telomerase reverse transcriptase (Homo sapiens) (UniProt O14746); test: Inhibition of TERT in human H1299 cells assessed as residual transcriptional activity at 100 uM after 24 hrs by SEAP reporter gene assay; values are per cent of control
Telomerase reverse transcriptase (Homo sapiens), sequence (O14746 whole entry): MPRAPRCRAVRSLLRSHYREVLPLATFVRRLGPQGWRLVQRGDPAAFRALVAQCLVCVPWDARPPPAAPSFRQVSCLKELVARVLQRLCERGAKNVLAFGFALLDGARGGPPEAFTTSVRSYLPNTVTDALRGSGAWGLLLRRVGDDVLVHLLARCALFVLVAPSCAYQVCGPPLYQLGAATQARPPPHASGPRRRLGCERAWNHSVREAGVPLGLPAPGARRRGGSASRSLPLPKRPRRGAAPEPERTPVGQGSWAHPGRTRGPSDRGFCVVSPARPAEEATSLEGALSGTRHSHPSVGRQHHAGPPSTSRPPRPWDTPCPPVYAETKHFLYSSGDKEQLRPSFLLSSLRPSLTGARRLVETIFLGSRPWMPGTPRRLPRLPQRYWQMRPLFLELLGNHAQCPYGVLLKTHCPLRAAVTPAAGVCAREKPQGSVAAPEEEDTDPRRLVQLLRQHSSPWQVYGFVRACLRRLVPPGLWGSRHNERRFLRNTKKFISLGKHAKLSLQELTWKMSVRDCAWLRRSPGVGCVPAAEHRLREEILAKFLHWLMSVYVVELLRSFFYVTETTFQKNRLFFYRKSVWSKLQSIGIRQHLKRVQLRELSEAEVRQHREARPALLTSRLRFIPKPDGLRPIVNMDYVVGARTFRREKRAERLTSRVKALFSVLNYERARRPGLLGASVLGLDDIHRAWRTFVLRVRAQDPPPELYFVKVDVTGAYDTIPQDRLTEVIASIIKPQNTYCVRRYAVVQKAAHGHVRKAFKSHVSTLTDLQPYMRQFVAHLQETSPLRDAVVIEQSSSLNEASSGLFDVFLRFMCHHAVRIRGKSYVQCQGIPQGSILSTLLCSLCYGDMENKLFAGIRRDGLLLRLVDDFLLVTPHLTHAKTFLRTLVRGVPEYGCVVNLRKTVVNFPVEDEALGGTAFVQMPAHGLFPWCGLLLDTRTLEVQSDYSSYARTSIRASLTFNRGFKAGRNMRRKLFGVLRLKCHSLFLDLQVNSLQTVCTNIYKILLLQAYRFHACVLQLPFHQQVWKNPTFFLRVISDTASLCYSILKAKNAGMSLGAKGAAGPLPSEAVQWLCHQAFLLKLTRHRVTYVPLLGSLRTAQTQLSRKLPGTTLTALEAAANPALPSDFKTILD

MDA-MB-231 = test: Growth inhibition of human MDA-MB-231 cells; format: functional
Summary of the method: (§2)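 NCI 60 cancer cell line screen run per the Developmental Therapeutics Program protocol. Dose–response curves were plotted against log10 drug concentration for each cell line within its subpanel, and mean graph midpoint values were calculated.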

[9] = Growth inhibition of human Hs 578T cells; format: functional; summary of the method: as §2
TK-10 = test: Antiproliferative activity against human TK10 cells assessed as cell growth at 10 uM; format: functional; conditions: read-out: Activity
Summary of the method: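 NCI 60 cell line panel, single dose (10^-5 M), run per the Developmental Therapeutics Program protocol (one dose mean graph). Each result is the growth percentage of treated cells relative to untreated control cells.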

Malme-3M = test: Antiproliferative activity against human MALME-3M cells assessed as cell growth at 10 uM; format: functional; conditions: read-out: Activity; summary of the method: as §1
HL-60(TB) = test: Growth inhibition of human HL-60(TB) cells; format: functional
Summary of the method: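 NCI 60-cell-line panel run under the Developmental Therapeutics Program protocol. Dose-response curves are plotted against log10 drug concentration for each cell line within its subpanel, and GI50 is read from these curves.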

MOLT-4 = test: Growth inhibition of human MOLT4 cells; format: functional; summary of the method: as §2
HOP-92 = test: Growth inhibition of human HOP92 cells; format: functional; summary of the method: as §2
NCI-H226 = test: Growth inhibition of human NCI-H226 cells; format: functional; summary of the method: as §2
NCI-H23 = test: Growth inhibition of human NCI-H23 cells; format: functional; summary of the method: as §2
COLO 205 = test: Growth inhibition of human COLO205 cells; format: functional; summary of the method: as §2
HCC 2998 = test: Growth inhibition of human HCC2998 cells; format: functional; summary of the method: as §2
HCT-15 [10] = test: Growth inhibition of human HCT15 cells; format: functional; summary of the method: as §2
KM12 [11] = test: Growth inhibition of human KM12 cells; format: functional; summary of the method: as §2
SF-268 = test: Growth inhibition of human SF268 cells; format: functional
Summary of the method: (§3)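 Assayed in the NCI 60 human cancer cell line panel under the Developmental Therapeutics Program protocol. For each line, dose–response curves were plotted against log10 drug concentration. In the one-dose screen at 10^-5 M, growth was given as percent of untreated control cells, and mean graph midpoint values were averaged.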

LOX IMVI = test: Growth inhibition of human LOXIMVI cells; format: functional; summary of the method: as §2
SK-MEL-28 [12] = test: Growth inhibition of human SK-MEL-28 cells; format: functional; summary of the method: as §3
OVCAR-3 [13] = test: Growth inhibition of human OVCAR-3 cells; format: functional; summary of the method: as §2
OVCAR-8 = test: Growth inhibition of human OVCAR8 cells; format: functional; summary of the method: as §2
SK-OV-3 = test: Growth inhibition of human SKOV3 cells; format: functional; summary of the method: as §3
ACHN = test: Growth inhibition of human ACHN cells; format: functional; summary of the method: as §2
UO-31 = test: Growth inhibition of human UO31 cells; format: functional; summary of the method: as §3
PC-3 [14] = test: Growth inhibition of human PC3 cells; format: functional; summary of the method: as §3
[15] = read-out: LC50 (the source's name)

## O=C1c2ccccc2C(=O)c2c1ccc1nc(-c3ccc4c(c3)OCO4)[nH]c21
[1]
  viability at 1 µM: 79%
A549
  growth at 10 µM: 102%
HOP-62
  growth at 10 µM: 114%
[2]
  growth at 10 µM: 106%
MDA-MB-468
  growth at 10 µM: 96.4%
OVCAR-3 [3]
  growth at 10 µM: 107%
OVCAR-4
  growth at 10 µM: 101%
CCRF-CEM
  growth at 10 µM: 99.6%
786-0
  growth at 10 µM: 107%
A498
  growth at 10 µM: 91.7%
RXF 393
  growth at 10 µM: 120%
M14
  growth at 10 µM: 120%
SK-MEL-28 [4]
  growth at 10 µM: 116%
PC-3 [5]
  growth at 10 µM: 107%
SNB-19
  growth at 10 µM: 121%
HCT-15 [6]
  growth at 10 µM: 106%
KM12 [7]
  growth at 10 µM: 97.8%
[8]
  residual activity: 34%

## O=C1c2ccccc2C(=O)c2c1ccc1nsnc21
MDA-MB-231
  GI50: 1.75 µM
  LC50 (concentration killing 50% of cells): > 100 µM
  TGI: 5.9 µM
[9]
  GI50: 1.41 µM
  LC50: 56 µM
  TGI: 5.02 µM
[1]
  viability at 1 µM: 40%
A549
  growth at 10 µM: 104%
HOP-62
  growth at 10 µM: -100%
[2]
  growth at 10 µM: -7.4%
MDA-MB-468
  growth at 10 µM: -73.2%
OVCAR-3 [3]
  growth at 10 µM: -15.5%
OVCAR-4
  growth at 10 µM: -94.4%
CCRF-CEM
  growth at 10 µM: -30.8%
786-0
  growth at 10 µM: -26%
A498
  growth at 10 µM: 130%
RXF 393
  growth at 10 µM: 20.1%
TK-10
  growth at 10 µM: 97%
M14
  growth at 10 µM: 74.5%
Malme-3M
  growth at 10 µM: -71.5%
SK-MEL-28 [4]
  growth at 10 µM: 15.5%
SNB-19
  growth at 10 µM: 79%
HL-60(TB)
  GI50: 0.16 µM
  TGI: 0.4 µM
HL-60(TB); [15]
  CC50: 0.99 µM
MOLT-4
  GI50: 0.49 µM
  TGI: 1.84 µM
MOLT-4; [15]
  CC50: 4.71 µM
HOP-92
  GI50: 2.52 µM
  TGI: 6.64 µM
HOP-92; [15]
  CC50: > 100 µM
NCI-H226
  GI50: 4.48 µM
  TGI: 21.6 µM
NCI-H226; [15]
  CC50: 63.7 µM
NCI-H23
  GI50: 1.44 µM
  TGI: 6.04 µM
NCI-H23; [15]
  CC50: > 100 µM
COLO 205
  GI50: 13.4 µM
  TGI: 28.9 µM
COLO 205; [15]
  CC50: 62.4 µM
HCC 2998
  GI50: 16.4 µM
  TGI: 33.1 µM
HCC 2998; [15]
  CC50: 66.6 µM
HCT-15 [10]
  GI50: 1.71 µM
  TGI: 3.72 µM
HCT-15 [10]; [15]
  CC50: 8.12 µM
KM12 [11]
  GI50: 1.96 µM
  TGI: 5.54 µM
KM12 [11]; [15]
  CC50: 59.7 µM
SF-268
  GI50: 2.17 µM
  TGI: 5.77 µM
SF-268; [15]
  CC50: 27.7 µM
LOX IMVI
  GI50: 0.82 µM
  TGI: 2.13 µM
LOX IMVI; [15]
  CC50: 4.86 µM
SK-MEL-28 [12]
  GI50: 1.85 µM
  TGI: 3.38 µM
SK-MEL-28 [12]; [15]
  CC50: 6.18 µM
OVCAR-3 [13]
  GI50: 0.55 µM
  TGI: 2.46 µM
OVCAR-3 [13]; [15]
  CC50: 11.1 µM
OVCAR-8
  GI50: 1.66 µM
  TGI: 4.68 µM
OVCAR-8; [15]
  CC50: 59.8 µM
SK-OV-3
  GI50: 7.71 µM
  TGI: 22.5 µM
SK-OV-3; [15]
  CC50: 53.4 µM
ACHN
  GI50: 1.46 µM
  TGI: 2.77 µM
ACHN; [15]
  CC50: 5.27 µM
UO-31
  GI50: 1.62 µM
  TGI: 3.12 µM
UO-31; [15]
  CC50: 6.01 µM
PC-3 [14]
  GI50: 3.23 µM
  TGI: > 100 µM
PC-3 [14]; [15]
  CC50: > 100 µM
HCT-15 [6]
  growth at 10 µM: 1.48%
KM12 [7]
  growth at 10 µM: 98.6%
[8]
  residual activity: 9%
